{
  "source": "ChEMBL document CHEMBL3351807",
  "about": "“2-Phenoxychromones and prenylflavonoids from Epimedium koreanum and their inhibitory effects on LPS-induced nitric oxide and interleukin-1β production” (J Nat Prod, 2014)",
  "format_in_all_cases": "functional, cell-based",
  "key": {"RAW264.7 [1]": {"test_system": "RAW264.7", "assay": "Inhibition of LPS-induced NO production in mouse RAW264.7 cells after 24 hrs by Griess reagent based assay", "conditions": "RAW264.7, 24 h", "method_in_brief": "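RAW 264.7 cells seeded at 2 × 10^6 cells/mL, stimulated with 1 μg/mL LPS with or without compound, 37 °C for 24 h. Supernatant nitrite measured as NO indicator: Griess reagent, room temperature 10 min, absorbance 550 nm against sodium nitrite standard curve. Viability of remaining cells by colorimetric cell counting kit. IC50 as mean of triplicate experiments.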"}, "RAW264.7 [2]": {"test_system": "RAW264.7", "assay": "Inhibition of LPS-induced IL-1beta production in mouse RAW264.7 cells after 24 hrs by ELISA", "conditions": "RAW264.7, 24 h", "method_in_brief": "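RAW 264.7 cells at 2 × 10^6 cells/mL stimulated with 1 μg/mL LPS in presence or absence of compound, 37 °C, 24 h. IL-1β in culture medium quantified by commercial ELISA kit. Remaining-cell viability checked by colorimetric cell counting kit. IC50 as mean of triplicate experiments.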"}, "RAW264.7 [3]": {"test_system": "RAW264.7", "assay": "Inhibition of LPS-induced IL-1beta gene expression in mouse RAW264.7 cells at 12.5 to 50 uM after 24 hrs by RT-PCR method", "method_in_brief": "(§1)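 Total RNA isolated with TRIZOL; single-stranded cDNA made from 2 μg total RNA, then PCR for iNOS or IL-1β transcripts. Products run on 1% agarose gels, stained with 5 μg/mL ethidium bromide. Cells LPS-stimulated, compound tested across doses.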"}, "RAW264.7 [4]": {"test_system": "RAW264.7", "assay": "Inhibition of LPS-induced iNOS gene expression in mouse RAW264.7 cells at 12.5 to 50 uM after 24 hrs by RT-PCR method", "method_in_brief": "as §1"}},
  "data": [
    {"smiles": "COc1cc2ccc3cc(OC)c(OC)c(OC)c3c2cc1OC", "values": [
      {"measurement": "IC50", "setting": "RAW264.7 [1]", "value": 49.3, "unit": "µM"},
      {"measurement": "IC50", "setting": "RAW264.7 [2]", "value": "> 50", "unit": "µM"}
    ]},
    {"smiles": "CC1(C)C[C@@H](O)C[C@@]2(C)OC(=O)C=C12", "note": "[(+)-EPILOLIOLIDE]", "values": [
      {"measurement": "IC50", "setting": "RAW264.7 [1]", "value": "> 50", "unit": "µM"},
      {"measurement": "IC50", "setting": "RAW264.7 [2]", "value": "> 50", "unit": "µM"}
    ]},
    {"smiles": "COc1ccc2c(c1)c(CC(=O)O)c(C)n2C(=O)c1ccc(Cl)cc1", "note": "[INDOMETHACIN]", "values": [
      {"measurement": "IC50", "setting": "RAW264.7 [1]", "value": 15.8, "unit": "µM"},
      {"measurement": "IC50", "setting": "RAW264.7 [2]", "value": 18.7, "unit": "µM"}
    ]},
    {"smiles": "COc1cc(C[C@@]2(O)CO[C@H](c3ccc(O)c(OC)c3)[C@H]2COC(C)=O)ccc1O", "values": [
      {"measurement": "IC50", "setting": "RAW264.7 [1]", "value": "> 50", "unit": "µM"},
      {"measurement": "IC50", "setting": "RAW264.7 [2]", "value": "> 50", "unit": "µM"}
    ]},
    {"smiles": "COc1cc([C@H]2OC[C@H]3[C@@H]2CO[C@H]3c2ccc(O)c(OC)c2)ccc1O", "note": "[PINORESINOL]", "values": [
      {"measurement": "IC50", "setting": "RAW264.7 [1]", "value": 39.5, "unit": "µM"},
      {"measurement": "IC50", "setting": "RAW264.7 [2]", "value": "> 50", "unit": "µM"}
    ]},
    {"smiles": "COc1c(O)cc(-c2cc(=O)c3c(O)cc(O)c(CC=C(C)C)c3o2)cc1CC=C(C)C", "values": [
      {"measurement": "IC50", "setting": "RAW264.7 [1]", "value": 16.8, "unit": "µM"},
      {"measurement": "IC50", "setting": "RAW264.7 [2]", "value": 8.8, "unit": "µM"},
      {"measurement": "inhibition", "setting": "RAW264.7 [3]", "value": "Dose-dependent effect"},
      {"measurement": "inhibition", "setting": "RAW264.7 [4]", "value": "Dose-dependent effect"}
    ]},
    {"smiles": "CC1(C)C[C@H](O)C[C@@]2(C)OC(=O)C=C12", "note": "[LOLIOLIDE]", "values": [
      {"measurement": "IC50", "setting": "RAW264.7 [1]", "value": "> 50", "unit": "µM"},
      {"measurement": "IC50", "setting": "RAW264.7 [2]", "value": "> 50", "unit": "µM"}
    ]},
    {"smiles": "CC1(C)C=Cc2c(cc(O)c3c(=O)cc(Oc4ccc(O)cc4)oc23)O1", "values": [
      {"measurement": "IC50", "setting": "RAW264.7 [1]", "value": "> 50", "unit": "µM"},
      {"measurement": "IC50", "setting": "RAW264.7 [2]", "value": "> 50", "unit": "µM"}
    ]},
    {"smiles": "COc1cc([C@@H]2OC[C@@H]3[C@H]2CO[C@H]3c2cc(OC)c(O)c(OC)c2)cc(OC)c1O", "values": [
      {"measurement": "IC50", "setting": "RAW264.7 [1]", "value": 45.6, "unit": "µM"},
      {"measurement": "IC50", "setting": "RAW264.7 [2]", "value": "> 50", "unit": "µM"}
    ]},
    {"smiles": "N=C(N)NN", "note": "[PIMAGEDINE]", "values": [
      {"measurement": "IC50", "setting": "RAW264.7 [1]", "value": 21.4, "unit": "µM"}
    ]},
    {"smiles": "CC(=O)/C=C/[C@@]1(O)C(C)=CC(=O)CC1(C)C", "values": [
      {"measurement": "IC50", "setting": "RAW264.7 [1]", "value": 38.5, "unit": "µM"},
      {"measurement": "IC50", "setting": "RAW264.7 [2]", "value": "> 50", "unit": "µM"}
    ]},
    {"smiles": "C=CCc1ccc(O)c(-c2cc(CC=C)ccc2O)c1", "note": "[MAGNOLOL]", "values": [
      {"measurement": "IC50", "setting": "RAW264.7 [1]", "value": 35.4, "unit": "µM"},
      {"measurement": "IC50", "setting": "RAW264.7 [2]", "value": 38.9, "unit": "µM"}
    ]},
    {"smiles": "CC(C)=CCc1cc(-c2cc(=O)c3c(O)cc(O)c(CC=C(C)C)c3o2)ccc1O", "values": [
      {"measurement": "IC50", "setting": "RAW264.7 [1]", "value": 19.7, "unit": "µM"},
      {"measurement": "IC50", "setting": "RAW264.7 [2]", "value": 8.6, "unit": "µM"},
      {"measurement": "inhibition", "setting": "RAW264.7 [3]", "value": "Dose-dependent effect"},
      {"measurement": "inhibition", "setting": "RAW264.7 [4]", "value": "Dose-dependent effect"}
    ]},
    {"smiles": "CC(C)=CCc1c(O)cc(O)c2c(=O)cc(-c3cc(O)c4c(c3)C=CC(C)(C)O4)oc12", "values": [
      {"measurement": "IC50", "setting": "RAW264.7 [1]", "value": "> 50", "unit": "µM"},
      {"measurement": "IC50", "setting": "RAW264.7 [2]", "value": "> 50", "unit": "µM"}
    ]},
    {"smiles": "COc1ccc(Oc2cc(=O)c3cc(O)c(CC=C(C)C)c(O)c3o2)cc1", "values": [
      {"measurement": "IC50", "setting": "RAW264.7 [1]", "value": 27.5, "unit": "µM"},
      {"measurement": "IC50", "setting": "RAW264.7 [2]", "value": 28.9, "unit": "µM"}
    ]},
    {"smiles": "COc1cn2c(=O)ccc(O)c2cn1", "values": [
      {"measurement": "IC50", "setting": "RAW264.7 [1]", "value": "> 50", "unit": "µM"},
      {"measurement": "IC50", "setting": "RAW264.7 [2]", "value": "> 50", "unit": "µM"}
    ]},
    {"smiles": "COc1cc2c(cc1OC)-c1c(cc(OC)c(OC)c1OC)CC2", "values": [
      {"measurement": "IC50", "setting": "RAW264.7 [1]", "value": "> 50", "unit": "µM"},
      {"measurement": "IC50", "setting": "RAW264.7 [2]", "value": "> 50", "unit": "µM"}
    ]}
  ]
}
